Experiments:
Plasmodium falciparum = assay: Antimalarial activity against chloroquine-resistant Plasmodium falciparum W2; assay type: functional, organism-based
[1] = Toxicity in Swiss mouse after 10 days; assay type: organism-based; details: in vivo
Outline: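 Acute toxicity: a single drug injection into four non-infected random-bred Swiss mice, with deaths recorded 10 days after injection.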

Plasmodium berghei = assay: Antimalarial activity against Plasmodium berghei infected Swiss mice (Mus musculus) by intraperitoneal dose; assay type: functional; details: ip
Outline: (§1)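 Infected mice dosed i.p. once daily for 4 days, with the first dose 1 h after i.p. inoculation with parasites. ED50 is the dose giving 50% inhibition of parasite growth versus vehicle-treated controls (equal volume of vehicle), read from a plot of activity (% of control) against log dose. P. berghei is the sensitive strain and P. yoelii nigeriensis the multidrug-resistant strain.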

[2] = system: Plasmodium yoelii nigeriensis; assay: Antimalarial activity against Plasmodium yoelii nigeriensis infected Swiss mice (Mus musculus) by intraperitoneal dose; assay type: functional; details: ip; outline: as §1
[3] = Therapeutic index, ratio of LD50 for Swiss mice (Mus musculus) to […] for Plasmodium berghei infected Swiss mice (Mus musculus); details: read-out: Ratio LD50/ED50
Outline: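 Ratio of acute LD50 to P. berghei ED50 in mice. LD50: one injection into four non-infected random-bred Swiss mice, deaths scored at 10 days. ED50: i.p. dosing once daily for 4 days, starting 1 h after i.p. parasite inoculation. Parasite growth inhibition is taken against vehicle-treated controls, and the value is read from % of control versus log dose.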

Mastomys coucha = assay: Toxicity against Mastomys coucha assessed as methemoglobin levels at 15 mg/kg after 3 days; assay type: organism-based; parameters: dose 15 mg/kg; details: in vivo, 72 h
Outline: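 Mastomys coucha dosed at 15 mg/kg per day for 3 days, then blood methemoglobin measured as % MetHb. A vehicle group served as control. Values are mean±SEM per group from a set of three experiments.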

Structure (SMILES): CC(C)Oc1cc(NC2(CCCN)CC2)c2ncccc2n1
- IC50 (Plasmodium falciparum): 100 nM
- LD50 at 240 h [1]: 175 mg/kg
- ED50 (Plasmodium berghei): 0.29 mg/kg
- ED50 [2]: 0.38 mg/kg
- selectivity ratio [3]: 603
- Activity (Mastomys coucha): -0.1%

Structure (SMILES): COc1cc(NC(C)(C)CCCN)c2ncccc2n1
- IC50 (Plasmodium falciparum): 65 nM
- LD50 at 240 h [1]: 130 mg/kg
- ED50 (Plasmodium berghei): 1.8 mg/kg
- ED50 [2]: 2.1 mg/kg
- selectivity ratio [3]: 72
- Activity (Mastomys coucha): 0.1%

Structure (SMILES): CCN(CC)CCCC(C)Nc1ccnc2cc(Cl)ccc12 (stereo unspecified) [CHLOROQUINE]
- ED50 (Plasmodium berghei): 2 mg/kg

Structure (SMILES): COc1ccc2nc(OC(C)C)cc(NC3(CCCN)CC3)c2n1
- IC50 (Plasmodium falciparum): 47 nM
- LD50 at 240 h [1]: > 200 mg/kg
- ED50 (Plasmodium berghei): 0.31 mg/kg
- ED50 [2]: 0.41 mg/kg
- selectivity ratio [3]: > 645
- Activity (Mastomys coucha): -0.12%

Structure (SMILES): CCOc1cc(NC2(CCCN)CC2)c2nc(OC)ccc2n1
- IC50 (Plasmodium falciparum): 45 nM
- LD50 at 240 h [1]: > 200 mg/kg
- ED50 (Plasmodium berghei): 0.72 mg/kg
- ED50 [2]: 0.65 mg/kg
- selectivity ratio [3]: > 278
- Activity (Mastomys coucha): -0.1%

Structure (SMILES): CCOc1cc(NC2(CCCN)CC2)c2ncccc2n1
- IC50 (Plasmodium falciparum): 72 nM
- LD50 at 240 h [1]: 161 mg/kg
- ED50 (Plasmodium berghei): 0.88 mg/kg
- ED50 [2]: 1 mg/kg
- selectivity ratio [3]: 183
- Activity (Mastomys coucha): -0.12%

Structure (SMILES): COc1cc(NC(C)(C)CCCN)c2nc(OC)ccc2n1
- IC50 (Plasmodium falciparum): 33 nM
- LD50 at 240 h [1]: > 200 mg/kg
- ED50 (Plasmodium berghei): 1.6 mg/kg
- ED50 [2]: 2 mg/kg
- selectivity ratio [3]: > 125
- Activity (Mastomys coucha): 0.13%

Structure (SMILES): COc1cc(NC(C)CCCN)c2ncccc2c1 (stereo unspecified) [PRIMAQUINE]
- IC50 (Plasmodium falciparum): > 10000 nM
- LD50 at 240 h [1]: 55 mg/kg
- Activity (Mastomys coucha): 3.4%

Structure (SMILES): CCOc1cc(NC(C)(C)CCCN)c2ncccc2n1
- IC50 (Plasmodium falciparum): 77 nM
- LD50 at 240 h [1]: 155 mg/kg
- ED50 (Plasmodium berghei): 0.95 mg/kg
- ED50 [2]: 0.89 mg/kg
- selectivity ratio [3]: 163
- Activity (Mastomys coucha): -0.12%

Structure (SMILES): CC(C)Oc1cc(NC(C)(C)CCCN)c2ncccc2n1
- IC50 (Plasmodium falciparum): 110 nM
- LD50 at 240 h [1]: 167 mg/kg
- ED50 (Plasmodium berghei): 0.33 mg/kg
- ED50 [2]: 0.28 mg/kg
- selectivity ratio [3]: 506
- Activity (Mastomys coucha): -0.15%

Structure (SMILES): COc1cc(NC2(CCCN)CC2)c2ncccc2n1
- IC50 (Plasmodium falciparum): 57 nM
- LD50 at 240 h [1]: 145 mg/kg
- ED50 (Plasmodium berghei): 1.6 mg/kg
- ED50 [2]: 1.4 mg/kg
- selectivity ratio [3]: 91
- Activity (Mastomys coucha): 0.1%

Structure (SMILES): CCOc1cc(NC2(CCCN)CC2)c2nc(C(F)(F)F)ccc2n1
- IC50 (Plasmodium falciparum): 58 nM
- LD50 at 240 h [1]: > 200 mg/kg
- ED50 (Plasmodium berghei): 0.75 mg/kg
- ED50 [2]: 0.68 mg/kg
- selectivity ratio [3]: > 267
- Activity (Mastomys coucha): 0.095%

Structure (SMILES): CC(C)Oc1cc(NC2(CCCN)CC2)c2nc(C(F)(F)F)ccc2n1
- IC50 (Plasmodium falciparum): 55 nM
- LD50 at 240 h [1]: > 200 mg/kg
- ED50 (Plasmodium berghei): 0.26 mg/kg
- ED50 [2]: 0.23 mg/kg
- selectivity ratio [3]: > 769
- Activity (Mastomys coucha): 0.14%

Structure (SMILES): COc1cc(NC(C)(C)CCCN)c2nc(C(F)(F)F)ccc2n1
- IC50 (Plasmodium falciparum): 21 nM
- LD50 at 240 h [1]: > 200 mg/kg
- ED50 (Plasmodium berghei): 1.5 mg/kg
- ED50 [2]: 1.7 mg/kg
- selectivity ratio [3]: > 133
- Activity (Mastomys coucha): -0.11%

Reference: ChEMBL document CHEMBL1137548, “Synthesis and evaluation of naphthyridine compounds as antimalarial agents” (Bioorg Med Chem Lett, 2007)
